The source of these data is ChEMBL document CHEMBL1955865, “Synthesis of novel spirooxindole derivatives by one pot multicomponent reaction and their antimicrobial activity” (2012).

Activity calls are given as the source filed them. The rule behind the calls is not given here.

In assay [1] the test system is Staphylococcus aureus. The experiment in a line: Antibacterial activity against methicillin-resistant Staphylococcus aureus at 1000 ug/disc after 24 hrs by disc diffusion assay. The note with it: for zone of inhibition at 1000 µg/disc: read-out: IZ. The assay is classed as functional. In short, it runs like this: (§1)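 Disc diffusion on Mueller Hinton agar. Bacteria were grown 24 h at 37 °C in MHB and diluted to about 10^4 CFU/ml, swabbed onto plates and dried 10 min. Discs were loaded at 1000 μg/disc and held 30 min at room temperature for diffusion. Solvent served as negative control. After 24 h at 37 °C, inhibition zones were read in mm; run twice.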

Another assay has as its system Botrytis cinerea. The experiment in a line: Antifungal activity against Botrytis cinerea at 1000 ug/disc after 48 hrs by disc diffusion assay. The settings on record: for zone of inhibition at 1000 µg/disc: read-out: IZ. The class given is functional. A digest of the protocol:
(§2)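 Fungal disc diffusion with inoculum from SDA spores (filamentous) or SDB culture (yeast). Test cultures were swabbed on agar, and discs at 1000 µg/disc were left 30 min at room temperature, with a solvent negative control. Plates were incubated 48 h at 27 °C. Zone of inhibition was measured in mm, and the experiment was repeated twice.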
(A growth-free zone around the sample is the usual read-out of agar diffusion tests.)

The test system of the next assay is Candida albicans. The experiment in a line: Antifungal activity against Candida albicans MTCC 227 at 1000 ug/disc after 48 hrs by disc diffusion assay. The assay is classed as functional. The settings on record: for zone of inhibition at 1000 µg/disc: MTCC 227, 48 h, read-out: IZ. In short, it runs like this:
as §2

Another assay has as its system Klebsiella pneumoniae. The experiment in a line: Antibacterial activity against Klebsiella pneumoniae MTCC 109 at 1000 ug/disc after 24 hrs by disc diffusion assay. The settings on record: MTCC 109, 24 h, read-out: IZ. The assay is classed as functional. A digest of the protocol: (§3)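 Disc diffusion on Mueller Hinton agar. Cultures (about 10^4 CFU/ml) were swabbed on and dried 10 min. Discs loaded at 1000 µg/disc were left 30 min at room temperature for diffusion, with a solvent negative control. Plates were incubated 24 h at 37 °C. Inhibition zones were measured in mm, and the experiment was done twice.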

Assay [2] deals with Salmonella enterica subsp. enterica serovar Paratyphi B. The experiment in a line: Antibacterial activity against Salmonella paratyphi B at 1000 ug/disc after 24 hrs by disc diffusion assay. The class given is functional. The settings on record: for zone of inhibition at 1000 µg/disc: read-out: IZ. A digest of the protocol: as §1
A further assay has as its system Micrococcus luteus. The experiment in a line: Antibacterial activity against Micrococcus luteus at 1000 ug/disc after 24 hrs by disc diffusion assay. The assay is classed as functional. The settings on record: read-out: IZ. In short, it runs like this:
as §3

A short description of assay [3]: Antifungal activity against Malassezia pachydermatis at 1000 ug/disc after 48 hrs by disc diffusion assay. The assay is classed as functional. In short, it runs like this:
as §2

Assay [4] has as its system Staphylococcus aureus. The experiment in a line: Antibacterial activity against Staphylococcus aureus MTCC 96 at 1000 ug/disc after 24 hrs by disc diffusion assay. The assay is classed as functional. The note with it: MTCC 96, 24 h, read-out: IZ. In short, it runs like this:
as §3

For another assay, the system named is Proteus vulgaris. The experiment in a line: Antibacterial activity against Proteus vulgaris MTCC 1771 at 1000 ug/disc after 24 hrs by disc diffusion assay. The class given is functional. The note with it: MTCC 1771, 24 h, read-out: IZ. In short, it runs like this: as §3
In the next assay the test system is Klebsiella aerogenes. The experiment in a line: Antibacterial activity against Enterobacter aerogenes MTCC 111 at 1000 ug/disc after 24 hrs by disc diffusion assay. The settings on record: MTCC 111, 24 h, read-out: IZ. The assay is classed as functional. In short, it runs like this: as §3
The test system of another assay is Salmonella typhimurium. The experiment in a line: Antibacterial activity against Salmonella Typhimurium MTCC 1251 at 1000 ug/disc after 24 hrs by disc diffusion assay. The settings on record: Salmonella enterica, MTCC 1251, 24 h; read-out: IZ. The assay is classed as functional, Salmonella enterica subsp. enterica serovar Typhimurium. A digest of the protocol: as §3

On to `CN1CC2=C(C(=O)c3ccccc3C2=O)C12C(=O)N(Cc1ccccc1)c1ccccc12` (stereo unspecified), for which the zone of inhibition at 1000 µg/disc amounted to 8 mm in the assay with Staphylococcus aureus [1]; 10 mm with Botrytis cinerea; 8 mm in the assay with Candida albicans; 10 mm in the assay on Klebsiella pneumoniae; 8 mm in [2]; 9 mm in the assay with Micrococcus luteus. Further, the zone of inhibition at 1000 µg/disc in the assay on Staphylococcus aureus [4] turned out to be 9 mm; with Proteus vulgaris, 8 mm; with Klebsiella aerogenes it was 8 mm; in the assay with Salmonella typhimurium, 9 mm. In addition, in assay [3], the inhibition zone (IZ) was found to be 9 mm.
Turning to `CN1C(=O)C2(C3=C(C(=O)c4ccccc4C3=O)C3CCCN32)c2ccccc21` (stereo unspecified), the zone of inhibition at 1000 µg/disc in the assay with Staphylococcus aureus [1] came out at 8 mm; in the assay with Botrytis cinerea, 8 mm; in the assay with Candida albicans, 10 mm; with Klebsiella pneumoniae, 9 mm; with Micrococcus luteus, 9 mm; in the assay with Staphylococcus aureus [4], 10 mm. Further, the zone of inhibition at 1000 µg/disc in the assay with Proteus vulgaris was 8 mm; in the assay with Klebsiella aerogenes it was 9 mm; with Salmonella typhimurium it was 11 mm. For the same molecule, in assay [2], the “inhibition zone (IZ)” value is “inactive”. In assay [3], this molecule had an inhibition zone (IZ) of 10 mm.
For `Cc1ccc2c(c1)C1(C(=O)N2)C2=C(C(=O)c3ccccc3C2=O)C2CCCN21` (stereo unspecified), the zone of inhibition at 1000 µg/disc is 8 mm in the assay on Staphylococcus aureus [1]; 9 mm with Botrytis cinerea; 10 mm in the assay on Klebsiella pneumoniae; 8 mm in [2]; 11 mm with Micrococcus luteus; 10 mm in the assay on Staphylococcus aureus [4]. Also, the zone of inhibition at 1000 µg/disc with Proteus vulgaris came to 9 mm; with Klebsiella aerogenes, 9 mm; in the assay on Salmonella typhimurium it was 11 mm. In addition, the “inhibition zone (IZ)” value with Candida albicans was “inactive”. Also, the inhibition zone (IZ) in assay [3] amounted to 9 mm.
As for `O=C1C2=C(C(=O)c3ccccc31)C1(C(=O)Nc3ccc(Cl)cc31)N1CCCC21` (stereo unspecified), the zone of inhibition at 1000 µg/disc in the assay on Staphylococcus aureus [1] was 9 mm; in the assay with Klebsiella pneumoniae, 11 mm; in the assay with Micrococcus luteus it was 10 mm; in the assay on Staphylococcus aureus [4], 12 mm; in the assay on Proteus vulgaris it was 9 mm; in the assay with Klebsiella aerogenes, 9 mm. Also, the zone of inhibition at 1000 µg/disc in the assay with Salmonella typhimurium is 10 mm. Besides, the “inhibition zone (IZ)” value (in the assay with Botrytis cinerea; in the assay with Candida albicans; in [2]) was “inactive” throughout. This molecule also had an inhibition zone (IZ) in assay [3] of 9 mm.
For the molecule `CN1CC2=C(C(=O)c3ccccc3C2=O)C12C(=O)c1ccccc1C2=O`, the “inhibition zone (IZ)” value (in the assay on Staphylococcus aureus [1]; with Candida albicans; in assay [3]) was “inactive” in each case. Besides, the zone of inhibition at 1000 µg/disc with Botrytis cinerea amounted to 9 mm; with Klebsiella pneumoniae, 9 mm; in assay [2], 9 mm; in the assay on Micrococcus luteus it was 8 mm; in the assay on Staphylococcus aureus [4], 9 mm; in the assay with Proteus vulgaris, 8 mm. The figures for the zone of inhibition at 1000 µg/disc with Klebsiella aerogenes and with Salmonella typhimurium were 8 mm and 10 mm, respectively.
With `CN1CC2=C(C(=O)c3ccccc3C2=O)C12C(=O)Nc1ccc(Cl)cc12` (stereo unspecified), the zone of inhibition at 1000 µg/disc with Staphylococcus aureus [1] was determined as 11 mm; with Botrytis cinerea, 8 mm; with Candida albicans, 9 mm; in the assay with Klebsiella pneumoniae it was 13 mm; in assay [2] it was 13 mm; with Micrococcus luteus, 12 mm. Moreover, the zone of inhibition at 1000 µg/disc was found to be 14 mm in the assay on Staphylococcus aureus [4], 10 mm in the assay on Proteus vulgaris, 10 mm in the assay on Klebsiella aerogenes and 11 mm in the assay with Salmonella typhimurium. Also, the inhibition zone (IZ) in assay [3] was 10 mm.
